D1 allo mod: D1 CRE-luciferase signal change, two-sided – cell-based, HEK293 D1, dopamine EC30, D1 allosteric modulator project, primary screen. dopamine EC30 potentiation; actives deviate in either direction. B-score at 10 µM. 58,000 compounds, 5.9% hits. AID 641, 2007;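 active = luminescence count or its row- and column-corrected plate score outside the 99.7% band of the plate's sample wells, on either side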
PostGolgi ctrl: growth inhibition of yeast control strain, primary screen, counter-screen for post-Golgi transport modulator project; efflux-deficient yeast background strain, growth absorbance A615, 16 h; inhibition, % at 10 µM; 98,000 compounds, 5% hits
DAT uptake mod: changed hDAT dopamine uptake under cocaine IC80, either direction, primary screen, cocaine antagonist project, cell-based, LLC-PK1 hDAT, [14C]-dopamine uptake, MLSMR. B-score at 10 µM. Sodium-dependent dopamine transporter (Homo sapiens), Q01959. LLC-PK1 hDAT cells, [14C]-dopamine uptake with cocaine IC80; actives deviate in either direction. 110,000 compounds, 1.3% hits;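 active = Z score or B-score, a plate-position-corrected score, falls beyond the plate's 99.7% confidence bounds, in either direction; inactive = both scores lie inside the 99.7% bounds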;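 note: scored against the spread of the other compound wells on the same plate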
Target sequence (Q01959 whole entry, looked up): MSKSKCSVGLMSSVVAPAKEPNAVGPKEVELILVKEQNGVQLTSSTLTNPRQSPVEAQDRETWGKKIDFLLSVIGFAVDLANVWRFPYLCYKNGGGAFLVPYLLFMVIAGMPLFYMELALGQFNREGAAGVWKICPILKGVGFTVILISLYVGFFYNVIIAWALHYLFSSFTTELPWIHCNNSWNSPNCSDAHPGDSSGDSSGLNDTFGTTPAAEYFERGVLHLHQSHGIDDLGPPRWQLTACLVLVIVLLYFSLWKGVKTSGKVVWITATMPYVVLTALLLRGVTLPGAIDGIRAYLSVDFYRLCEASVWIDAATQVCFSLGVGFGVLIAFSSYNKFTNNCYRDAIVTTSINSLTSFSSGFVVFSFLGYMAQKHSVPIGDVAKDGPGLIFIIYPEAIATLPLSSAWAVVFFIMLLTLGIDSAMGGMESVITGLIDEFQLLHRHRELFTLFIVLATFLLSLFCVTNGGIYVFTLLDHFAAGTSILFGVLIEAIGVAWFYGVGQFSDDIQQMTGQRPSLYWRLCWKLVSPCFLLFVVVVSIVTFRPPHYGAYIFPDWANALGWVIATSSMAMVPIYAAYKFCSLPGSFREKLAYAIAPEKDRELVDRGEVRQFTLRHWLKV
PostGolgi yeast: phenotypic screen on post-Golgi transport, primary screen; 98,000 compounds, 0.9% hits; inhibition, % at 10 µM; post-Golgi transport phenotypic cell assay; AID 739, 2007;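 note: yeast cells grown in 1536-well plates; yeast grown about 18 h at 30C before absorbance read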
E coli WT exp: growth inhibitors of wild-type E. coli, primary screen, strain BW25113, expanded library, OD600. AID 710, 2007. OD600 absorbance. 98,000 compounds, 0.15% hits. growth inhibition, % at 100 µM;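 active = growth inhibition above about 50% at one test dose, limit read from the data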;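 note: growth measured after 20 h incubation at 37 °C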
Ecoli tolC: growth inhibitors of E. coli tolC mutant, primary screen, strain BW25113 ΔtolC::kan, 384-well. AID 573, 2007. 65,000 compounds, 2.2% hits. growth inhibition, % at 10 µM (by protocol). OD615;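 active = growth inhibition at or above a cutoff equal to the mean over every tested compound plus 3 SD, cut at about 60% in these data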;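 note: growth measured after 20 h incubation at 37 °C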
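Test system: tolC-deleted E. coli BW25113; medium: LB with kanamycin 50 µg/mL; compound: single-point testing at 10 µM; incubation: 20 h compound exposure of bacteria at 37 °C; signal: OD at 615 nm; evaluation: growth inhibition in percent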
* hit, by the source's call; nt = no result shown. A selection: hits, their analogues and other compounds. The true share with any hit is near 9.3%. Cut-off read from the data, not from the text of the source, unless noted: active = inhibition above about 30%; inactive = the rest.

SMILES	D1 allo mod	PostGolgi ctrl	DAT uptake mod	PostGolgi yeast	E coli WT exp	Ecoli tolC
Cc1cc(NCCN2CCOCC2)n2nc(C)c(-c3ccc(Cl)cc3)c2n1	1.5	34*	0.47	47*	-4	14
CCOc1ccc(/C=N/n2cnnc2)cc1	0.77	2	-0.073	-19	6	-19
O=C(/C=C/Nc1ccc(F)cc1)c1ccco1	-7.3*	4	0.093	3	9	-9
Cc1cc(C)nc(SCc2nnc(SCc3ccccc3Cl)o2)n1	-0.91	17	nt	9	-2	8
O=C(Nc1ccccc1)c1ccc(N2CCN(c3ccccn3)CC2)c(S(=O)(=O)N2CCOCC2)c1	nt	2	-0.12	10	-5	nt
O=S(=O)(Nc1ccc(S(=O)(=O)N2CCCCCC2)cc1)c1cccs1	nt	-11	1.5	-5	-3	nt
COc1ccc(N(CC(=O)NCc2ccccc2)S(=O)(=O)c2c(C)nn(C)c2C)cc1	nt	9	-0.12	1	0	nt
Cn1ncc(N=Cc2ccccc2)c1C(=O)Nc1cccc(Cl)c1	nt	14	1	9	-7	nt
C/C(=C\C(=O)c1ccc(C)cc1)Nc1cccc(O)c1	-1.1	2	nt	-5	-1	14
O=C(NCc1nc2ccccc2[nH]1)C1=C[C@H](c2coc3ccccc3c2=O)C[C@H](OCCCCO)O1	nt	nt	0.41	nt	nt	nt
COc1ccc(/C=C(/C(=O)Nc2ccccc2C(=O)N2CCCC2)c2ccccc2)cc1	nt	36*	0.94	2	-17	nt
Cc1nc(SCC(=O)c2ccc(F)cc2)n[nH]1	0.17	-2	0.018	-2	7	-9
CCCC(c1nnnn1Cc1ccc(OC)cc1)N1CCN(c2ccccc2)CC1 (configuration not stated)	-1.8	31*	-0.59	3	-16	18
Cc1cc(C)nc(N2CCC(C(=O)N3CCN(c4cc(Cl)ccc4C)CC3)CC2)n1	-0.48	43*	0.078	-3	-20	50
Clc1ccc(OCc2nnc(-c3ccccc3Br)o2)cc1	1.1	29	0.11	-10	3	63*
CCOC(=O)Cn1c(CN(Cc2ccccc2)Cc2ccccc2)nc2c1c(=O)n(C)c(=O)n2C	0.045	19	3.8*	9	-9	35
Cc1cc(Cl)cc(Cl)c1OCCOc1cccc2cccnc12	nt	32*	-0.15	-10	-5	nt
C=CCn1cnc2c(c1=O)c1nc3ccccc3nc1n2-c1ccc(Cl)cc1	2.2	nt	nt	nt	nt	0
Clc1cc(Cl)cc(C2=NC(Cc3ccccc3)CO2)c1 (configuration not stated)	nt	nt	1.2	nt	nt	nt
O=C(NCCSCc1ccccc1)c1ccc(C2SCC(=O)N2Cc2ccccc2)cc1 (configuration not stated)	nt	5	1.7	16	-8	nt
CCn1cnc2sc(C(=O)N3CCN(Cc4ccc5c(c4)OCO5)CC3)c(C)c2c1=O	nt	15	nt	0	-3	-9
Cc1ccc2[nH]c(C(=O)O)c(NC(=O)CN3CCN(c4cccc(C)c4C)CC3)c2c1	0.16	2	1.1	0	-4	96*
Cc1sc2nc(C3CC3)nc(SCC(=O)N3CCc4ccccc4C3)c2c1C	nt	37*	-0.91	14	-5	nt
CC(C)CCn1c(Oc2ccccc2Cl)nc2c1c(=O)n(C)c(=O)n2C	nt	32*	-0.057	15	-9	nt
Cc1cc(C(=O)CSc2nnc(-c3cccs3)o2)c(C)n1-c1ccccc1	-3.6*	20	0.4	-2	-14	37
SMILES	D1 allo mod	PostGolgi ctrl	DAT uptake mod	PostGolgi yeast	E coli WT exp	Ecoli tolC
CCCCNC(=O)C1CCCN1C(=O)Nc1ccccc1 (configuration not stated)	nt	nt	0.72	nt	nt	nt
C=C(C)c1cccc(C(C)(C)NC(=O)N2CCN(C/C=C/c3ccccc3)CC2)c1	nt	6	2	2	8	nt
CCOc1ccc(-n2cnnn2)cc1S(=O)(=O)N1CCCCC1	-0.43	9	-0.35	-4	-5	-2
CCc1ccccc1NC(=O)Cn1nc(C(F)(F)F)cc1C1CC1	nt	17	0.26	1	-1	nt
COCCCNCC(=O)Nc1ccc(OC(F)(F)F)cc1	-0.27	42*	nt	9	-12	-16
O=C(Nc1ccc(F)cc1F)c1cc2n(n1)C(C(F)(F)F)C1CCCCC1N2 (configuration not stated)	0.09	30*	0.23	1	-7	-6
O=C(Nc1ccn(-c2ccccc2)n1)c1ccc(S(=O)(=O)N2CCCCCC2)cc1	-1.9	31*	0.51	-8	-22	31
Cc1cc(C(=O)Nc2c(C)nn(Cc3c(Cl)cccc3Cl)c2C)no1	-0.47	33*	-0.48	-8	4	15
O=C(Nc1ncc(Cc2cc(Cl)ccc2Cl)s1)c1ccc([N+](=O)[O-])cc1	nt	31*	0.5	7	-4	nt
O=C(Nc1ccc2c(c1)OCCO2)c1cc2sccc2n1Cc1ccc(F)cc1	nt	53*	2	-5	-24	nt
COc1ccc(-c2cc(C(F)F)nc(-n3nc(C)cc3C)n2)cc1	0.13	31*	0.026	-1	-1	0
Cc1cc(C)cc(OCCCOc2cccc3cccnc23)c1	nt	62*	0.57	-4	2	nt
CC(C)Oc1ccc(CNC2CCOC(C)(C)C2)cc1 (configuration not stated)	1.3	42*	-1.2	1	-8	-35
CCOc1cc2[nH]c(=O)n(CCCCC(=O)NC3CCCCC3)c(=O)c2cc1OCC	0.93	nt	nt	nt	nt	18
Cc1ccc(S(=O)(=O)NC(CC(=O)n2nc(C)cc2C)c2ccccc2)cc1 (configuration not stated)	nt	35*	-1.4	-5	0	nt
CCCC(=O)NC(Nc1cccc(C(F)(F)F)c1)C(Cl)(Cl)Cl (configuration not stated)	nt	10	0.67	-1	4	nt
COC(=O)c1ccccc1NC(=O)CN1CCN(C23CC4CC(CC(C4)C2)C3)CC1	-0.43	14	-0.3	-5	17	-3
CCCOc1ccc(C(=O)NNC(=S)NC(=O)CC)cc1	nt	99*	0.77	76*	68*	nt
Cc1ccc(S(=O)(=O)NCCN=C(CN2CCOCC2)NS(=O)(=O)c2ccc(C)cc2)cc1	-3.3	6	0.57	-3	9	-4
CCCN1CNC(=S)N(c2cc(C)ccc2C)C1	nt	nt	0.15	nt	nt	nt
Cc1ccc(N2CCCCn3c2nc2c3c(=O)n(CC(=O)O)c(=O)n2C)cc1	0.47	9	-1.7	3	4	-11
CC(=O)c1c(C(C)=O)c(C)n(NC(=O)c2ccc(Cl)cc2)c1C	nt	23	1.3	31*	-1	nt
COc1ccc(OCc2ccc(C(=O)N3CCOCC3)cc2)cc1	nt	nt	0.4	nt	nt	nt
OC(c1cccc(OCc2ccccc2)c1)c1nnc(-c2ccccc2)o1 (configuration not stated)	-1.3	56*	-1.7	-1	-10	75*
COc1ccc(N(CC(=O)Nc2ccc3c(c2)OCCO3)S(=O)(=O)c2c(C)noc2C)cc1	nt	4	nt	1	-6	13
Clc1ccc(-c2nc3cnccn3c2Nc2ccc3c(c2)OCO3)cc1	nt	38*	2.2	-3	6	nt

Screens as filed in PubChem.
